Data taken from ChEMBL document CHEMBL1137702, “Identification of hydrolytically stable and selective P2Y(1) receptor agonists” (Eur J Med Chem, 2009).
The source made the active and inactive calls. No cut-off for these calls is given here.

Experiments:
P2Y purinoceptor 1 = P2Y purinoceptor 1 (Meleagris gallopavo, UniProt P49652); assay: Agonist activity at turkey P2Y1 receptor expressed in human 1321N1 cells assessed as increase in intracellular calcium concentration by dual-excitation spectrofluorimetric analysis; format: functional, cell-based
[1] = target: T1, Ectonucleoside triphosphate diphosphohydrolase 2 (Homo sapiens) (UniProt Q9Y5L3); assay: Activity of human NTPDase 2 expressed in human 293T cells assessed as drug hydrolysis at 100 uM after 20 mins relative to ATP; format: cell-based; set-up: scale not given: the % may be the effect or the level left
T1 sequence (whole entry): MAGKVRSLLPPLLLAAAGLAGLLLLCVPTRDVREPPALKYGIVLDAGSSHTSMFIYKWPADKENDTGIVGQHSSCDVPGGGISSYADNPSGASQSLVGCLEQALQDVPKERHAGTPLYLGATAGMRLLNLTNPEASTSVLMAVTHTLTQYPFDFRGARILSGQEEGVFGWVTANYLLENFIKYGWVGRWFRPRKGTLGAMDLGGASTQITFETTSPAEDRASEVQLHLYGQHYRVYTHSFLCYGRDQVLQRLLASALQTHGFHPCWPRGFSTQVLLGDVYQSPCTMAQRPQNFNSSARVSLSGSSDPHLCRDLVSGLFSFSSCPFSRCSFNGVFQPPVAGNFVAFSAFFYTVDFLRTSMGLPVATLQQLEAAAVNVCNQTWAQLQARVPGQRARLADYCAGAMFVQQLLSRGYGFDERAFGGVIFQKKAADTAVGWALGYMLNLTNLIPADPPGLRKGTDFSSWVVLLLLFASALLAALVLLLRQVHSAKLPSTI
Procedure, shortened: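 Human NTPDase1, 2, 3 or 8 in crude extracts of transfected 293T cells, pre-incubated 3 min at 37 °C in Tris-Ringer buffer pH 7.4. […] Untransfected-cell extract activity subtracted.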

[2] = Stability at 77 ug/ml after 30 mins by HPLC in presence of calf intestine alkaline phosphatase; format: ADME; details: cattle, isolated protein, 0.5 h
[3] = Dissociation constant, pKa of the compound; format: physicochemical
[4] = target: P2Y purinoceptor 6 (Rattus norvegicus) (UniProt Q63371); assay: Antagonist activity at rat P2Y6 receptor expressed in human 1321N1 cells assessed as inhibition of UDP-induced increase in intracellular calcium concentration by dual-excitation spectrofluorimetric analysis; format: functional, cell-based
Procedure, shortened: (§1)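 Fura-2-loaded suspensions of stably transfected 1321N1 cells were assayed at 37 °C in HEPES-buffered saline pH 7.4 with 1 mM Ca2+ and Mg2+. […] [Ca2+]i was read by dual-excitation spectrofluorometry.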

[5] = Chemical stability assessed as hydrolysis half life at 1.5 mg at pH 1.4 measured at 24 hrs interval for 12 days by 31P NMR analysis; format: physicochemical
Procedure, shortened: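 1.5 mg in 0.2 M HCl/KCl with D2O, pH adjusted to 1.4, kept at 37 °C. 31P NMR spectra, 500 scans each, were recorded about every 24 h for 12 days to obtain half-life.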

P2Y purinoceptor 2 = P2Y purinoceptor 2 (Homo sapiens, UniProt P41231); assay: Agonist activity at human P2Y2 receptor expressed in human 1321N1 cells assessed as increase in intracellular calcium concentration by dual-excitation spectrofluorimetric analysis; format: functional, cell-based
Procedure, shortened: (§2)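 1321N1 astrocytoma cells stably expressing the receptor (turkey P2Y1, human P2Y2, human P2Y4, rat P2Y6) were grown with G-418 selection. Fura-2-loaded cell suspensions were exposed at 37 °C in 10 mM HEPES-buffered saline pH 7.4 with 1 mM CaCl2 and 1 mM MgCl2. Peak [Ca2+]i rise was measured over a range of concentrations to derive EC50.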

P2Y purinoceptor 4 [6] = target: T2, P2Y purinoceptor 4 (Homo sapiens, UniProt P51582); assay: Antagonist activity at human P2Y4 receptor expressed in human 1321N1 cells assessed as inhibition of UTP-induced increase in intracellular calcium concentration by dual-excitation spectrofluorimetric analysis; format: functional, cell-based; procedure, shortened: as §1
P2Y purinoceptor 4 [7] = target: T2, P2Y purinoceptor 4; assay: Agonist activity at human P2Y4 receptor expressed in human 1321N1 cells assessed as increase in intracellular calcium concentration by dual-excitation spectrofluorimetric analysis; format: functional, cell-based; procedure, shortened: as §2
Serum = assay: Metabolic stability in human serum assessed as hydrolysis half life at 0.25 mM measured for 4 days by HPLC; format: ADME, cell-free; details: 96 h, 250 µM
Procedure, shortened: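 Human serum (healthy donors; clotted 12 h at 4 °C, spun 1500 × g, stored −80 °C) diluted with RPMI-1640, incubated with 0.25 mM nucleotide at 37 °C for 1–96 h. Stopped with HCl, neutralized with KOH, analysed by C18 HPLC (KH2PO4 pH 4.5/acetonitrile). t1/2 from peak-area change.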

Chain of P2Y purinoceptor 6 (Rattus norvegicus) (Q63371 whole entry): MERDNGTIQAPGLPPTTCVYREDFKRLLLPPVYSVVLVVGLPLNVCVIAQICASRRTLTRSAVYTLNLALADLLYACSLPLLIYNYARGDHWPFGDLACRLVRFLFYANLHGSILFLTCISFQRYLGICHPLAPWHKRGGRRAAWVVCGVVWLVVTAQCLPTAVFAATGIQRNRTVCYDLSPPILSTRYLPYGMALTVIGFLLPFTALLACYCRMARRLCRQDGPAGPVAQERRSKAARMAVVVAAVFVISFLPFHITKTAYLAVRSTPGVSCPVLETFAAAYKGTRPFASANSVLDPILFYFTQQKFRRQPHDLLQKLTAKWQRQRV
Chain of P2Y purinoceptor 2 (P41231 whole entry): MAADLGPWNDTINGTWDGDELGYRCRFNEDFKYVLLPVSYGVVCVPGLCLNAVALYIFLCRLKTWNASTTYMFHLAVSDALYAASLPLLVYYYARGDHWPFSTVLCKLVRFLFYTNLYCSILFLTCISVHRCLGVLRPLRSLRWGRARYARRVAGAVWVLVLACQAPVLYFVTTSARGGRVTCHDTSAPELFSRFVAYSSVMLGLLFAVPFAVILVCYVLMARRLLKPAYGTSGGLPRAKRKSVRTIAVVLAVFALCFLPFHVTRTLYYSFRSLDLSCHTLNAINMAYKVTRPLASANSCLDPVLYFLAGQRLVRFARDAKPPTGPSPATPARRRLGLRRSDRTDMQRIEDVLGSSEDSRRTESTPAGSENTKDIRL
T2 sequence (P51582 whole entry): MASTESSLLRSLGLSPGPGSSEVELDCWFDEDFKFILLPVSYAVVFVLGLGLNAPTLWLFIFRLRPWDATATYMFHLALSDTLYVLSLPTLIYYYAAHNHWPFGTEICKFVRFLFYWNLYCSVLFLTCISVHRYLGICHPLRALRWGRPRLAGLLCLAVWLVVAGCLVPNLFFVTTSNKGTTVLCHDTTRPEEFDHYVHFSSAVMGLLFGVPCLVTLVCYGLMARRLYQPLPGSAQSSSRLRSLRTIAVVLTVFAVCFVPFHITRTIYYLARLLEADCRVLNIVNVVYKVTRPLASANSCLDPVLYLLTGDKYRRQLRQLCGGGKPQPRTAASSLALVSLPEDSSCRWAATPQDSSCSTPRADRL
Chain of P2Y purinoceptor 1 (P49652 whole entry): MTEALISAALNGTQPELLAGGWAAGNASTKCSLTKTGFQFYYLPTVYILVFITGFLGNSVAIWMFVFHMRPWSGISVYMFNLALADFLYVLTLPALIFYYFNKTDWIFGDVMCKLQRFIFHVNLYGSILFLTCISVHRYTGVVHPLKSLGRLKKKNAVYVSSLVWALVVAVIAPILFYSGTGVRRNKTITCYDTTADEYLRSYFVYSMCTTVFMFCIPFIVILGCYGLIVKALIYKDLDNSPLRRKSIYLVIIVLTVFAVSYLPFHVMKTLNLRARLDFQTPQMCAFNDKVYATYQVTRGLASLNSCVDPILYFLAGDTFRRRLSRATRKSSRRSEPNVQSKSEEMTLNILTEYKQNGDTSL

Question: What does the source list for `CSc1nc(N)c2ncn([C@@H]3O[C@H](COP(=O)(O)OP(=O)(O)CP(=O)(O)O)[C@@H](O)[C@H]3O)c2n1`?
Answer: EC50 (P2Y purinoceptor 1): 0.08 µM; Activity [1]: 2%; Stability [2]: Stable; pKa [3]: 8.4; Activity [4]: inactive; half-life [5]: 65 h; Activity (P2Y purinoceptor 2): inactive; Activity (P2Y purinoceptor 4 [6]): inactive; Activity (P2Y purinoceptor 4 [7]): inactive; t1/2 (Serum): 12.7 h

Question: With `BP(=O)(OC[C@H]1O[C@@H](n2cnc3c(N)ncnc32)[C@H](O)[C@@H]1O)OP(=O)(O)CP(=O)(O)O` (stereo not given in full) as the compound, how does the Activity [1] read?
Answer: 1%

Question: What about the Activity [4] of the same compound?
Answer: inactive

Question: What about the Activity (P2Y purinoceptor 2) of the same compound?
Answer: inactive

Question: And the Activity (P2Y purinoceptor 4 [6])?
Answer: inactive

Question: And the Activity (P2Y purinoceptor 4 [7])?
Answer: inactive

Question: Which results are given for `BP(=O)(OC[C@H]1O[C@@H](n2cnc3c(N)nc(SC)nc32)[C@H](O)[C@@H]1O)OP(=O)(O)CP(=O)(O)O` (single isomer, unassigned; diastereomer A)?
Answer: Activity [1]: 1%; Activity [4]: inactive; Activity (P2Y purinoceptor 2): inactive; Activity (P2Y purinoceptor 4 [6]): inactive; Activity (P2Y purinoceptor 4 [7]): inactive

Question: Which Activity [1] does the source give for `BP(=O)(OC[C@H]1O[C@@H](n2cnc3c(N)nc(SC)nc32)[C@H](O)[C@@H]1O)OP(=O)(O)CP(=O)(O)O` (single isomer, unassigned; diastereomer B) here?
Answer: 1%

Question: And the Activity [4]?
Answer: inactive

Question: What about the Activity (P2Y purinoceptor 2) of the same compound?
Answer: inactive

Question: What about the Activity (P2Y purinoceptor 4 [6]) of the same compound?
Answer: inactive

Question: And the Activity (P2Y purinoceptor 4 [7])?
Answer: inactive

Question: For `BP(=O)(OC[C@H]1O[C@@H](n2cnc3c(N)ncnc32)[C@H](O)[C@@H]1O)OP(=O)(O)CP(=O)(O)O` (single isomer, unassigned; diastereomer B), which Activity [1] is on record?
Answer: 0%

Question: What about the Activity [4] of the same compound?
Answer: inactive

Question: And the Activity (P2Y purinoceptor 2)?
Answer: inactive

Question: And the Activity (P2Y purinoceptor 4 [6])?
Answer: inactive

Question: What about the Activity (P2Y purinoceptor 4 [7]) of the same compound?
Answer: inactive
